# Data published in ChEMBL document CHEMBL1649165, “Activity profile in vitro of micafungin against Spanish clinical isolates of common and emerging species of yeasts and molds” (2009).
# *1 amine or outer side, *2 acyl side, *3 side chain or, on linkers, in order; H or OH if unused. Where a SMILES comes first, the peptide text is derived from it. Bridges are numbered along the chain shown (N, C = ends). [ ]: non-standard residue; d: D form. The star is where a group is joined. pTerphenylCO(4''-OnC5H11) = CCCCCOc1ccc(-c2ccc(-c3ccc(C(=O)*)cc3)cc2)cc1; Orn(4R-OH,5R-OH) = O=C([C@H](C[C@@H](O)[C@@H](O)N[*:3])N[*:1])[*:2]; hTyr(3S-OH,4S-OH) = N[C@H](C(=O)O)[C@H](O)[C@@H](O)c1ccc(O)cc1; Pro(3S-OH,4S-Me) = C[C@H]1CN[C@H](C(=O)O)[C@H]1O; Hyp = O=C(O)[C@@H]1C[C@@H](O)CN1
# Columns and labels:
# Assay type in all cases: functional
# [1] = tested on: [Candida] intermedia; experiment: Antimicrobial activity against Candida intermedia by broth microdilution method; conditions: Sungouiella intermedia
# Procedure, shortened: (§1)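 Clinical isolates from human patients, tested by broth microdilution using the AFST-EUCAST reference procedure for fermentative yeasts. The MIC was read per that reference method.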
# [2] = tested on: Lewia infectoria; experiment: Antimicrobial activity against Alternaria infectoria by broth microdilution method
# Procedure, shortened: (§2)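 Clinical mould isolates, tested by broth microdilution using the AFST-EUCAST reference method for filamentous fungi. For echinocandins, the endpoint was the minimum effective concentration: the lowest drug concentration giving aberrant hyphal growth, read with an inverted microscope.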
# [3] = tested on: Mucor; experiment: Antimicrobial activity against Mucor spp.by broth microdilution method
# Procedure, shortened: (§3)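 Filamentous fungus clinical isolates tested by the AFST-EUCAST reference broth microdilution method for moulds. For echinocandins, the endpoint was the minimum effective concentration: the lowest drug concentration giving aberrant hyphal growth, read with an inverted microscope.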
# [4] = tested on: Kazachstania pintolopesii; experiment: Antimicrobial activity against Candida pintolopesii by broth microdilution method; conditions: Arxiozyma pintolopesii; procedure, shortened: as §1
# [5] = tested on: Aspergillus nidulans; experiment: Antimicrobial activity against Aspergillus nidulans by broth microdilution method; procedure, shortened: as §2
# [6] = tested on: Exophiala dermatitidis; experiment: Antimicrobial activity against Exophiala dermatitidis by broth microdilution method
# [7] = tested on: Aspergillus ochraceus; experiment: Antimicrobial activity against Aspergillus ochraceus by broth microdilution method; procedure, shortened: as §2
# [8] = tested on: Candida tropicalis; experiment: Antimicrobial activity against Candida tropicalis by broth microdilution method; procedure, shortened: as §1
# [9] = tested on: Aspergillus terreus; experiment: Antimicrobial activity against Aspergillus terreus by broth microdilution method; procedure, shortened: as §2
# [10] = tested on: Phialemonium curvatum; experiment: Antimicrobial activity against Phialemonium curvatum by broth microdilution method; conditions: Thyridium curvatum; procedure, shortened: as §3
# [11] = tested on: Penicillium; experiment: Antimicrobial activity against Penicillium spp. by broth microdilution method; procedure, shortened: as §3
# [12] = tested on: Hortaea werneckii; experiment: Antimicrobial activity against Hortaea werneckii by broth microdilution method
# [13] = tested on: Fusarium proliferatum; experiment: Antimicrobial activity against Fusarium proliferatum by broth microdilution method; procedure, shortened: as §2
# [14] = tested on: Rhodotorula glutinis; experiment: Antimicrobial activity against Rhodotorula glutinis by broth microdilution method
# Procedure, shortened: (§4)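 Nonfermentative yeast clinical isolates (Rhodotorula, Trichosporon) tested by broth microdilution. The EUCAST yeast recommendations were followed strictly, with one minor modification to improve growth. MIC was read as the endpoint.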
# [15] = tested on: Fusarium solani; experiment: Antimicrobial activity against Fusarium solani by broth microdilution method; procedure, shortened: as §3
# [16] = tested on: Candida orthopsilosis; experiment: Antimicrobial activity against Candida orthopsilosis by broth microdilution method; conditions: Lodderomyces orthopsilosis; procedure, shortened: as §1
# [17] = tested on: Scytalidium hyalinum; experiment: Antimicrobial activity against Scytalidium hyalinum by broth microdilution method; conditions: Neoscytalidium hyalinum; procedure, shortened: as §3
# [18] = tested on: Clavispora lusitaniae; experiment: Antimicrobial activity against Candida lusitaniae by broth microdilution method; procedure, shortened: as §1
# [19] = tested on: Fusarium verticillioides; experiment: Antimicrobial activity against Fusarium verticillioides by broth microdilution method; procedure, shortened: as §3
# [20] = tested on: Rhizopus arrhizus; experiment: Antimicrobial activity against Rhizopus oryzae by broth microdilution method; procedure, shortened: as §3
# [21] = tested on: Scopulariopsis brevicaulis; experiment: Antimicrobial activity against Scopulariopsis brevicaulis by broth microdilution method; procedure, shortened: as §3
# [22] = tested on: Fusarium reticulatum; experiment: Antimicrobial activity against Fusarium reticulatum by broth microdilution method; procedure, shortened: as §3
# [23] = tested on: Lecythophora hoffmannii; experiment: Antimicrobial activity against Lecythophora hoffmannii by broth microdilution method; conditions: Coniochaeta hoffmannii; procedure, shortened: as §3
# [24] = tested on: Naganishia albida; experiment: Antimicrobial activity against Cryptococcus albidus by broth microdilution method
# Procedure, shortened: (§5)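 Clinical isolates of nonfermentative yeasts, tested by broth microdilution following EUCAST recommendations. The only change from that method was a minor modification to improve growth.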
# [25] = tested on: Meyerozyma guilliermondii; experiment: Antimicrobial activity against Candida guilliermondii by broth microdilution method; procedure, shortened: as §1
# [26] = tested on: Fennellia nivea; experiment: Antimicrobial activity against Aspergillus niveus by broth microdilution method; procedure, shortened: as §2
# [27] = tested on: Acremonium sp.; experiment: Antimicrobial activity against Acremonium sp.by broth microdilution method; procedure, shortened: as §2
# [28] = tested on: Cryptococcus deneoformans; experiment: Antimicrobial activity against Cryptococcus neoformans var. neoformans by broth microdilution method; procedure, shortened: as §5
# [29] = tested on: Trichosporon domesticum; experiment: Antimicrobial activity against Trichosporon mycotoxinivorans by broth microdilution method; conditions: Apiotrichum domesticum
# Procedure, shortened: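 Spanish human clinical isolates were tested as nonfermentative yeasts by broth microdilution. The method strictly followed the EUCAST recommendations, with a minor modification to improve growth, and the read-out was the MIC.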
# [30] = tested on: Cunninghamella bertholletiae; experiment: Antimicrobial activity against Cunninghamella bertholletiae by broth microdilution method; procedure, shortened: as §2
# [31] = tested on: Coprinellus domesticus; experiment: Antimicrobial activity against Hormographiella verticillata by broth microdilution method; procedure, shortened: as §3
# [32] = tested on: Ustilago; experiment: Antimicrobial activity against Ustilago spp by broth microdilution method
# [33] = tested on: Fusarium equiseti; experiment: Antimicrobial activity against Fusarium equiseti by broth microdilution method; procedure, shortened: as §2
# [34] = tested on: Kluyveromyces marxianus; experiment: Antimicrobial activity against Candida kefyr by broth microdilution method; procedure, shortened: as §1
# [35] = tested on: Aureobasidium pullulans; experiment: Antimicrobial activity against Aureobasidium pullulans by broth microdilution method
# [36] = tested on: Scedosporium apiospermum; experiment: Antimicrobial activity against Scedosporium apiospermum by broth microdilution method; procedure, shortened: as §3
# [37] = tested on: Trichosporon inkin; experiment: Antimicrobial activity against Trichosporon inkin by broth microdilution method; procedure, shortened: as §4
# [38] = tested on: Fusarium oxysporum; experiment: Antimicrobial activity against Fusarium oxysporum by broth microdilution method; procedure, shortened: as §2
# [39] = tested on: Rhodotorula mucilaginosa; experiment: Antimicrobial activity against Rhodotorula mucilaginosa by broth microdilution method; procedure, shortened: as §4
# [40] = tested on: Diutina rugosa; experiment: Antimicrobial activity against Candida rugosa by broth microdilution method; procedure, shortened: as §1
# [41] = tested on: Aspergillus glaucus; experiment: Antimicrobial activity against Aspergillus glaucus by broth microdilution method; procedure, shortened: as §2
# [42] = tested on: Aspergillus flavus; experiment: Antimicrobial activity against Aspergillus flavus by broth microdilution method; procedure, shortened: as §2
# [43] = tested on: Torulaspora delbrueckii; experiment: Antimicrobial activity against Candida coliculosa by broth microdilution method; procedure, shortened: as §1
# [44] = tested on: Aspergillus ustus; experiment: Antimicrobial activity against Aspergillus ustus by broth microdilution method; procedure, shortened: as §2
structure (smiles),measurement,setting,value
"CCCCCOc1ccc(-c2ccc(-c3ccc(C(=O)N[C@H]4C[C@@H](O)[C@@H](O)NC(=O)[C@@H]5[C@@H](O)[C@@H](C)CN5C(=O)[C@H]([C@@H](C)O)NC(=O)[C@H]([C@H](O)[C@@H](O)c5ccc(O)cc5)NC(=O)[C@@H]5C[C@@H](O)CN5C(=O)[C@H]([C@@H](C)O)NC4=O)cc3)cc2)cc1 [ANIDULAFUNGIN] ({pTerphenylCO(4''-OnC5H11)}-[Orn(4R-OH,5R-OH)]T[Hyp][hTyr(3S-OH,4S-OH)]T[Pro(3S-OH,4S-Me)]; lactam 1-C)",MIC50,[1],0.06 µg/mL
same,MIC90,[1],0.25 µg/mL
same,MIC50,[2],2 µg/mL
same,MIC90,[2],> 16 µg/mL
same,MIC50,[3],> 16 µg/mL
same,MIC90,[3],> 16 µg/mL
same,MIC50,[4],0.06 µg/mL
same,MIC90,[4],0.25 µg/mL
same,MIC50,[5],0.03 µg/mL
same,MIC90,[5],0.25 µg/mL
same,MIC50,[6],0.03 µg/mL
same,MIC90,[6],0.06 µg/mL
same,MIC50,[7],0.06 µg/mL
same,MIC90,[7],0.25 µg/mL
same,MIC50,[8],0.03 µg/mL
same,MIC90,[8],0.03 µg/mL
same,MIC50,[9],0.03 µg/mL
same,MIC90,[9],0.03 µg/mL
same,MIC50,[10],> 16 µg/mL
same,MIC90,[10],> 16 µg/mL
same,MIC50,[11],0.03 µg/mL
same,MIC90,[11],0.03 µg/mL
same,MIC50,[12],0.03 µg/mL
same,MIC90,[12],0.06 µg/mL
same,MIC50,[13],> 16 µg/mL
same,MIC90,[13],> 16 µg/mL
same,MIC50,[14],> 16 µg/mL
same,MIC90,[14],> 16 µg/mL
same,MIC50,[15],> 16 µg/mL
same,MIC90,[15],> 16 µg/mL
same,MIC50,[16],0.06 µg/mL
same,MIC90,[16],0.25 µg/mL
same,MIC50,[17],0.03 µg/mL
same,MIC90,[17],0.06 µg/mL
same,MIC50,[18],0.03 µg/mL
same,MIC90,[18],0.12 µg/mL
same,MIC50,[19],> 16 µg/mL
same,MIC90,[19],> 16 µg/mL
same,MIC50,[20],> 16 µg/mL
same,MIC90,[20],> 16 µg/mL
same,MIC50,[21],> 16 µg/mL
same,MIC90,[21],> 16 µg/mL
same,MIC50,[22],> 16 µg/mL
same,MIC90,[22],> 16 µg/mL
same,MIC50,[23],0.03 µg/mL
same,MIC90,[23],0.06 µg/mL
same,MIC50,[24],> 16 µg/mL
same,MIC90,[24],> 16 µg/mL
same,MIC50,[25],1 µg/mL
same,MIC90,[25],8 µg/mL
same,MIC50,[26],0.06 µg/mL
same,MIC90,[26],0.25 µg/mL
same,MIC50,[27],0.03 µg/mL
same,MIC90,[27],0.03 µg/mL
same,MIC50,[28],> 16 µg/mL
same,MIC90,[28],> 16 µg/mL
same,MIC50,[29],> 16 µg/mL
same,MIC90,[29],> 16 µg/mL
same,MIC50,[30],> 16 µg/mL
same,MIC90,[30],> 16 µg/mL
same,MIC50,[31],> 16 µg/mL
same,MIC90,[31],> 16 µg/mL
same,MIC50,[32],> 16 µg/mL
same,MIC90,[32],> 16 µg/mL
same,MIC50,[33],> 16 µg/mL
same,MIC90,[33],> 16 µg/mL
same,MIC50,[34],0.03 µg/mL
same,MIC90,[34],0.03 µg/mL
same,MIC50,[35],0.03 µg/mL
same,MIC90,[35],0.06 µg/mL
same,MIC50,[36],0.5 µg/mL
same,MIC90,[36],4 µg/mL
same,MIC50,[37],> 16 µg/mL
same,MIC90,[37],> 16 µg/mL
same,MIC50,[38],> 16 µg/mL
same,MIC90,[38],> 16 µg/mL
same,MIC50,[39],> 16 µg/mL
same,MIC90,[39],> 16 µg/mL
same,MIC50,[40],0.06 µg/mL
same,MIC90,[40],0.25 µg/mL
same,MIC50,[41],0.06 µg/mL
same,MIC90,[41],0.25 µg/mL
same,MIC50,[42],> 16 µg/mL
same,MIC90,[42],> 16 µg/mL
same,MIC50,[43],0.06 µg/mL
same,MIC90,[43],0.25 µg/mL
same,MIC50,[44],0.06 µg/mL
same,MIC90,[44],0.25 µg/mL
